Assay outcomes (PubChem)
ABCG2 inh = blocks JC-1 efflux by human ABCG2 transporter; actives 0.1% (n = 190,000); AID 1325; inhibition, % at 6.6 µM; IgMXP3 cells, flow cytometry;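 active = inhibition above 80%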
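test system = two drug-resistant human cell lines, ABCG2 and ABCB1 | amount = 3 million cells/mL final, two lines in 1:1 ratio | reagent = JC-1 transporter substrate | doses = one concentration, 6.6 µM final | incubation = 10 min at 25 °C | signal = flow cytometric JC-1 green MFI at 530 nm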
Biofilm kill mix = mixtures killing C. albicans biofilm | inhibition, % at 7.6 µM | C. albicans biofilm persisters + clotrimazole, fluorescence viability; primary screen in compound mixtures of four per well | actives 0.02% (n = 120,000);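 active = inhibition above 30.3% in the primary screen of four-compound pools, then above 30% when the compound was retested; inconclusive = passed the primary limit but could not be retested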;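 note: compounds exposed to preformed 24 h biofilms for 48 h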
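Test system: C. albicans CAF4-2 wild-type biofilms; buffer or medium: RPMI/MOPS medium, pH 7.0; schedule: 24 h biofilm formation, then 48 h compound exposure, 37 °C; detection: Alamar Blue fluorescence; measure: percent inhibition of biofilm viability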
ROMK mod = human ROMK K+ channel modulation, primary screen; Tet-inducible ROMK, thallium flux fluorescence; actives lie on both sides; B-score at 10 µM; actives 2% (n = 130,000);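 active = signal ratio slope over the read window, or its plate-corrected B-score, at least 3 SD from the plate mean, either direction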;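 note: B-score of the F/F0 ratio slope over 7 to 12 s after thallium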
TRPML3 ag = agonists of human TRPML3 channel; HEK293 TRPML3-YFP, Fluo-8 calcium fluorescence; 100% = the carbachol control signal; activation, % at 3 µM; actives 0.29% (n = 220,000); AID 1448;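 active = activation above its plate's cutoff, the mean activation of the plate's test wells plus 3 SD, cut at about 12% in these data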
Target sequence (Q8TDD5 whole entry, looked up): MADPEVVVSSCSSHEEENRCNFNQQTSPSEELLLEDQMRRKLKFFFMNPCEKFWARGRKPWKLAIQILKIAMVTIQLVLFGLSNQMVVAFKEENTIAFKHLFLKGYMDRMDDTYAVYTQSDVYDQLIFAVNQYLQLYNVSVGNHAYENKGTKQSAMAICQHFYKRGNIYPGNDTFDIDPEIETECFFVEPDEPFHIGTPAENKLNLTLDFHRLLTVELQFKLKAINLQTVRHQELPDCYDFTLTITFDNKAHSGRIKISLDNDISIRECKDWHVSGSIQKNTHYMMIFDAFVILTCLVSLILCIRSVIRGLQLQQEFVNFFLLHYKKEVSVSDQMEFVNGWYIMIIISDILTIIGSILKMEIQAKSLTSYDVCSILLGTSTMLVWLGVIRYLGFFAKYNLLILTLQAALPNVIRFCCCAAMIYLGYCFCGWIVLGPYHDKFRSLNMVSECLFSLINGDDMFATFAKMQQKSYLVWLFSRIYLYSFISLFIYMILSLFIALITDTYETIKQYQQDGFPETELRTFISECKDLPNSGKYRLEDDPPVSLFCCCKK
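Test system: TRPML3-YFP stable HEK293 cells. Doses: single point at 3 µM. Incubation: dye loading 1 h 37 °C then 30 min ambient, 125 s read. Signal: Fluo-8 calcium dye fluorescence, ex 470-495, em 515-575 nm. Measure: percent activation from peak-to-basal fluorescence ratio, scaled between DMSO and carbachol.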
zfTRPN1 agonist = zebrafish TRPN1 (NompC) channel agonism; activation, % at 3 µM; actives 0.18% (n = 220,000); HEK293 zebrafish TRPN1-YFP, Fluo-8 calcium fluorescence; 100% = response to 87 µM carbachol;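 active = activation above its plate's cutoff, the mean activation of test wells on that plate plus 3 SD, cut at about 19% in these data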
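Material: zebrafish TRPN1-YFP in HEK293 cells; Doses: single test compound dose, 3 µM nominal, 0.3% DMSO; Timing: dye loading 1 h at 37 °C, then 30 min room temperature; Technique: intracellular calcium fluorescence with Fluo-8; Benchmarks: high carbachol 87 µM, low DMSO alone.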
ABCB1 inh = human ABCB1 inhibition, ABCG2 as counter-screen; P08183; CCRF-Adr cells, JC-1 efflux, flow cytometry; inhibition, % at 6.6 µM; actives 0.067% (n = 190,000); in the data active = inhibition above about 40%;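 note: higher value means more JC-1 retained so stronger ABCB1 efflux block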
ROMK hit retest = confirmation of human ROMK potassium channel modulators; shares compounds with ROMK mod; normalized thallium flux (F/F0 slope) at 10 µM; ROMK thallium flux, fluorescence ratio; hits give low values; AID 1917; actives 54% (n = 3,000);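 active = Flux at 10 µM at least 3 SD below or above vehicle control mean in one or both replicates; inconclusive = no clear call, values can overlap the other calls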
A number is an active result; – = inactive; ? = inconclusive; · = not tested or not shown. The entries come from a sample that favours hits as a whole.

SMILES	ABCG2 inh	Biofilm kill mix	ROMK mod	TRPML3 ag	zfTRPN1 agonist	ABCB1 inh	ROMK hit retest
COC(=O)c1c(SCC(=O)Nc2ccc(C)c(C)c2)nc(=O)[nH]c1C	·	–	·	–	–	·	·
Cc1ccsc1C(=O)OCC(=O)NC1CCS(=O)(=O)C1 (centres undefined)	–	–	–	–	–	–	·
COc1ccc2c(c1)c1nc3ccccc3nc1n2Cc1ccc(OC(C)C)c(OC)c1	–	–	-3.41	–	–	–	0.0567
Cc1ccc2c(c1)c1c3n2CCCN(Cc2ccccc2)C3CCC1 (centres undefined)	·	·	–	–	–	·	·
CCOc1cc(C=O)ccc1OS(=O)(=O)c1ccc(NC(C)=O)cc1	–	–	–	–	–	–	·
O=C(/C=C\c1cccs1)c1c(O)ccc2ccc(=O)oc12	–	–	-5.02	–	–	–	0.0496
O=C1c2cccc3cccc(c23)C(=O)N1CCCN1CCN(c2ccc(F)cc2)CC1	–	–	–	–	–	–	·
C=CCNC(=S)N/N=C/c1cccc([N+](=O)[O-])c1	–	–	–	–	–	–	·
O=C(c1cc(Sc2cccc(Cl)c2)nc2ccccc12)N1CCN(c2ccccn2)CC1	–	–	–	–	–	–	–
Cc1c(C)n(Cc2ccccc2)c2ccc(C(=O)OCCN(C)C)cc12	–	–	-3.54	–	–	–	0.0592
CCc1cc2c(=O)c(-c3cscn3)coc2cc1O	–	·	2.5	–	–	–	–
COc1ccccc1N1CCN(C(=O)CSc2nnc3c4ccccc4nc(Cc4ccccc4)n23)CC1	–	–	·	–	–	–	–
Cc1ccnc(NS(=O)(=O)c2ccc(NC(=O)c3ccc([N+](=O)[O-])s3)cc2)n1	–	–	–	–	–	–	·
O=c1cc(-c2ccc(O)cc2)oc2ccc(O)cc12	–	–	2.5	–	–	–	–
O=C(CNC(=O)c1cccs1)N/N=C/c1c[nH]c2ccccc12	–	–	–	–	–	–	·
C=CCO/N=C(/C)c1ccc(Oc2cnccn2)cc1	–	–	–	–	–	–	·
O=C(c1cccc([N+](=O)[O-])c1)c1ccccn1	·	–	·	–	–	·	?
Cc1snc(S(=O)(=O)/C(C#N)=N/Nc2ccc(C(F)(F)F)cc2)c1C#N	–	·	3.82	–	–	–	0.102
Cc1ccc(C(=O)Nc2ccccc2C(=O)NCc2ccco2)cc1S(=O)(=O)N1CCCCC1	–	·	–	–	–	–	–
Cc1ccc(-n2c(C)c([N+](=O)[O-])c3ccc(O)c(CN(C)C)c32)cc1	–	·	-5.31	–	–	–	0.0485
Cc1cccc(OCCn2c(CCCO)nc3ccccc32)c1	–	·	-2.8	–	–	–	0.059
O=C(C1=C[C@@H](c2ccc(C(F)(F)F)cc2)C[C@@H](OCCCCO)O1)N1CCN(Cc2ccc3c(c2)OCO3)CC1	–	–	·	–	–	–	·
O=C(Nc1cccc(-c2nnc(-c3ccccc3)o2)c1)c1ccc(Br)o1	–	·	–	–	–	–	0.0651
CCCCn1c(=N)n(CC(O)COc2ccc(C)cc2)c2ccccc21 (centres undefined)	–	·	-7	–	–	–	0.048
Cc1cc(=O)n2ccccc2c1C#N	–	·	–	–	–	–	·
SMILES	ABCG2 inh	Biofilm kill mix	ROMK mod	TRPML3 ag	zfTRPN1 agonist	ABCB1 inh	ROMK hit retest
COc1ccc(C(=O)NCc2c(CC(C)C)oc(C)c2C(=O)O)cc1	–	·	·	–	–	–	–
O=C(O)C1CCCCC1C(=O)NCCc1ccncc1 (centres undefined)	–	·	2.4	–	–	–	–
COc1ccc(OC)c(C2C(C(=O)c3ccccc3)=C(C)Nc3nc4ccccc4n32)c1 (centres undefined)	–	–	2.5	–	–	–	0.0677
CCOC(=O)Cn1c(=N)n(CCOc2ccc(OC)cc2)c2ccccc21	–	·	-2.6	–	–	–	0.06
O=C(NCCc1c[nH]c2ccccc12)/C(=C/c1ccco1)NC(=O)c1ccco1	–	–	2.32	–	–	–	–
O=c1c2ccccc2nc(/C=C/c2ccc([N+](=O)[O-])o2)n1CCCO	–	·	-3.06	–	–	–	0.0523
